Measured values taken from ChEMBL document CHEMBL2069280, “Synthesis and evaluation of sulfonylnitrophenylthiazoles (SNPTs) as thyroid hormone receptor-coactivator interaction inhibitors” (J Med Chem, 2012).

Assay: Permeability of compound by PAMPA at pH 7.4
Type: ADME
Conditions: not given
Method in brief: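 Parallel artificial membrane permeation assay at pH 7.4, read as permeability in 10^-6 cm/s. Mean of a single triplicate experiment.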

Row | permeability | Structure (SMILES)
1 | 1030 ×10⁻⁶ cm/s | CN(Cc1cccc(F)c1)C(=O)c1cnc(-c2ccc(S(C)(=O)=O)c([N+](=O)[O-])c2)s1
2 | 1500 ×10⁻⁶ cm/s | CN(Cc1ccccc1)C(=O)c1sc(-c2ccc(S(C)(=O)=O)c([N+](=O)[O-])c2)nc1C(F)(F)F
3 | 949 ×10⁻⁶ cm/s | CCc1nc(-c2ccc(S(C)(=O)=O)c([N+](=O)[O-])c2)sc1C(=O)N1CC2(C)CC1CC(C)(C)C2 (centres undefined)
4 | 379 ×10⁻⁶ cm/s | CS(=O)(=O)c1ccc(-c2ncc(C(=O)NC34CC5CC(CC(C5)C3)C4)s2)cc1[N+](=O)[O-]
5 | 971 ×10⁻⁶ cm/s | CS(=O)(=O)c1ccc(-c2nc(-c3ccccc3)c(C(=O)N3CCCCC3)s2)cc1[N+](=O)[O-]
6 | 657 ×10⁻⁶ cm/s | CCc1nc(-c2ccc(S(C)(=O)=O)c([N+](=O)[O-])c2)sc1C(=O)N1CCCCC1
7 | 287 ×10⁻⁶ cm/s | CS(=O)(=O)c1ccc(-c2ncc(C(=O)N3CCCCC3)s2)cc1[N+](=O)[O-]
8 | 912 ×10⁻⁶ cm/s | Cc1nc(-c2ccc(S(C)(=O)=O)c([N+](=O)[O-])c2)sc1C(=O)N1CCC(C)CC1
9 | 1620 ×10⁻⁶ cm/s | CCCN(C(=O)c1csc(-c2ccc(S(C)(=O)=O)c([N+](=O)[O-])c2)n1)c1ccccc1
10 | 221 ×10⁻⁶ cm/s | CN(Cc1ccccc1F)C(=O)c1sc(-c2ccc(S(C)(=O)=O)c([N+](=O)[O-])c2)nc1C(F)(F)F
11 | 791 ×10⁻⁶ cm/s | CS(=O)(=O)c1ccc(-c2nc(C(F)(F)F)c(C(=O)N3CCCCC3)s2)cc1[N+](=O)[O-]
12 | 280 ×10⁻⁶ cm/s | Cc1nc(-c2ccc(S(C)(=O)=O)c([N+](=O)[O-])c2)sc1C(=O)N1CCCCC1
13 | 84 ×10⁻⁶ cm/s | CS(=O)(=O)c1ccc(-c2nc(C(F)(F)F)c(C(=O)N3CCc4ccccc4C3)s2)cc1[N+](=O)[O-]
14 | 167 ×10⁻⁶ cm/s | CS(=O)(=O)c1ccc(C(=O)OCC(=O)NC23CC4CC(CC(C4)C2)C3)cc1[N+](=O)[O-]
15 | 1420 ×10⁻⁶ cm/s | Cc1nc(-c2ccc(S(C)(=O)=O)c([N+](=O)[O-])c2)sc1C(=O)N1CC2(C)CC1CC(C)(C)C2 (centres undefined)
16 | 43 ×10⁻⁶ cm/s | CC1Cc2ccccc2N1C(=O)c1sc(-c2ccc(S(C)(=O)=O)c([N+](=O)[O-])c2)nc1C(F)(F)F (centres undefined)
17 | 271 ×10⁻⁶ cm/s | CN(Cc1cccc(F)c1)C(=O)c1sc(-c2ccc(S(C)(=O)=O)c([N+](=O)[O-])c2)nc1C(F)(F)F
18 | 8 ×10⁻⁶ cm/s | CC1(C)CC2CC(C)(CN2C(=O)c2sc(-c3ccc(S(C)(=O)=O)c([N+](=O)[O-])c3)nc2C(F)(F)F)C1 (centres undefined)

Same assay, conditions: read-out: permeability

Row | Papp | Structure (SMILES)
19 | 702 ×10⁻⁶ cm/s | CC1CCN(C(=O)c2sc(-c3ccc(S(C)(=O)=O)c([N+](=O)[O-])c3)nc2C(F)(F)F)CC1
